Experimental findings from ChEMBL document CHEMBL1122670, “Synthesis of previously inaccessible quinazolines and 1,4-benzodiazepines as potential anticonvulsants” (J Med Chem, 1984) are described below.

Molecules are shown by their SMILES. Activity calls are given as the source filed them. Some results are limits rather than exact numbers.

Data set [1] in a line: Compound was determined in rotarod test and expressed as TD50. In kind it is ADME, organism-based. Particulars: mouse, in vivo. The gist of the method:
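ADD Program screen in mice. Doses of 30, 100, 300 and 600 mg/kg were given, four animals per dose, with tests at 30 min and at 4 h. sc Met endpoint: no threshold seizure (single clonic spasm of 5 s) after an sc convulsant dose 99 of pentylenetetrazol. Rotorod assessed acute neurotoxicity.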

The test system of data set [2] is Mus musculus. Nature of the data set: Evaluated for seizure threshold test at a dose 300 mg/kg & MST is the metrazole seizure threshold to persistent clonus; I = Inactive. In kind it is functional, organism-based. More on the design: dose 300 mg/kg. An outline of the steps:
(§1)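 0.5% pentylenetetrazol (with 0.9% NaCl and 0.001% heparin) was infused into a lateral tail vein at 6.31 μL/s. Time to 3 s of persistent clonus (MST) or hindlimb tonic flexion (MMT) was converted to mg/kg infused. Tested at 0.5 h (some at 4 h or 1 h). Results are % change from controls, by Student's t test.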

The subject of data set [3] is Mus musculus. Nature of the data set: Effective dose (ED50) was determined in sc Met (pentylenetetrazole) seizure threshold test. The format is functional. An outline of the steps: (§2)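 ADD Program screen in mice. Doses of 30, 100, 300 and 600 mg/kg were given, four animals per dose, with tests at 30 min and at 4 h. sc Met endpoint: no threshold seizure (single clonic spasm of 5 s) after an sc convulsant dose 99 of pentylenetetrazol. Rotorod assessed acute neurotoxicity. ED50/TD50 were estimated graphically; Litchfield-Wilcoxon 95% confidence limits were added for selected cases.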

Data set [4] concerns Mus musculus. Nature of the data set: Evaluated for seizure threshold test at a dose 300 mg/kg & MMT is the maximal metrazole threshold to tonic flexion. In kind it is functional. An outline of the steps: as §1
In data set [5] the test system is Mus musculus. Nature of the data set: Evaluated for seizure threshold test at a dose 25 mg/kg &MMT is the maximal metrazole threshold to tonic flexion. The format is functional. The gist of the method:
as §1

Data set [6] in a line: Compound was evaluated for median lethal dose. In kind it is ADME, organism-based. To be noted: mouse, in vivo.
The subject of data set [7] is Mus musculus. Nature of the data set: Effective dose (ED50) was determined in sc Met (pentylenetetrazole) seizure threshold test; I = Inactive at all doses including 600 mg/kg. The format is functional, organism-based. More on the design: dose 600 mg/kg. The gist of the method:
as §2

Data set [8] concerns Mus musculus. Nature of the data set: Evaluated for seizure threshold test at a dose 25 mg/kg &MST is the metrazole seizure threshold to persistent clonus. In kind it is functional. The gist of the method: (§3)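 At 0.5 h (some at 1 or 4 h), 0.5% pentylenetetrazol in 0.9% NaCl with 0.001% heparin was infused into the tail vein at 6.31 μL/s. Time to 3 s persistent clonus (MST) or tonic flexion (MMT) was converted to mg/kg, reported as % change vs controls, Student's t test.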

Data set [9] has as its system Mus musculus. The experiment in a line: Evaluated for seizure threshold test at a dose 300 mg/kg &MST is the metrazole seizure threshold to persistent clonus. The format is functional. The gist of the method: as §3
In data set [10] the test system is Mus musculus. The experiment in a line: Evaluated for seizure threshold test at a dose 300 mg/kg &MMT is the maximal metrazole threshold to tonic flexion. The format is functional. An outline of the steps: as §1
Data set [11] has as its system Mus musculus. Nature of the data set: Effective dose (ED50) was determined (at 4hi)n sc Met (pentylenetetrazole) seizure threshold test. In kind it is functional. An outline of the steps:
as §2

Data set [12] has as its system Mus musculus. The experiment in a line: Evaluated for seizure threshold test at a dose 50 mg/kg &MMT is the maximal metrazole threshold to tonic flexion. The format is functional. The gist of the method: as §3
In data set [13] the test system is Mus musculus. Nature of the data set: Evaluated for seizure threshold test at a dose 30 mg/kg &MMT is the maximal metrazole threshold to tonic flexion. The format is functional. The gist of the method:
as §3

Data set [14] has as its system Mus musculus. The experiment in a line: Evaluated for seizure threshold test at a dose 50 mg/kg &MST is the metrazole seizure threshold to persistent clonus. The format is functional. The gist of the method: as §3
Data set [15] deals with Mus musculus. The experiment in a line: Evaluated for seizure threshold test at a dose 30 mg/kg &MST is the metrazole seizure threshold to persistent clonus. In kind it is functional. The gist of the method:
as §3

Data set [16] concerns Mus musculus. Nature of the data set: Evaluated for seizure threshold test at a dose 300 mg/kg & MMT is the maximal metrazole threshold to tonic flexion; I = Inactive. The format is functional, organism-based. On the set-up: dose 300 mg/kg. The gist of the method: as §1
Data set [17] concerns GABA-A receptor; anion channel. Nature of the data set: Inhibition of binding to GABA-A central benzodiazepine receptor (Inactive at 80 uM). In kind it is protein-complex assay, Mus musculus.
Data set [18] concerns Mus musculus. Nature of the data set: Evaluated for seizure threshold test at a dose 100 mg/kg & MST is the metrazole seizure threshold to persistent clonus. In kind it is functional. An outline of the steps: as §3
The test system of data set [19] is Mus musculus. Nature of the data set: Evaluated for seizure threshold test at a dose 100 mg/kg & MMT is the maximal metrazole threshold to tonic flexion. The format is functional. An outline of the steps:
as §3

Data set [20] deals with Mus musculus. Nature of the data set: Evaluated for seizure threshold test at a dose 39 mg/kg & MMT is the maximal metrazole threshold to tonic flexion. The format is functional. An outline of the steps:
as §3

The test system of data set [21] is Mus musculus. The experiment in a line: Evaluated for seizure threshold test at a dose 49 mg/kg & MST is the metrazole seizure threshold to persistent clonus. In kind it is functional. The gist of the method: as §3
Data set [22] concerns Mus musculus. Nature of the data set: In vivo inhibition of Benzodiazepine (BDZ) binding in mice. The format is functional, organism-based.

In the case of `Cc1cc(C(=O)C2CCCCC2)c(N)c(C#N)c1C`, the TD50 in data set [1] is greater than 600 mg/kg. The Change result is “Not significant” in the data set with Mus musculus [2] and 17% in the data set with Mus musculus [4]. The compound also yielded an ED50 in the data set with Mus musculus [3] of 410 mg/kg.

With `Cc1cc2c(c(C#N)c1C)NC=NC2C` (centres undefined), the Change in the data set with Mus musculus [5] is recorded as -56%; with Mus musculus [8], -36%. Further, the 50% lethal dose (LD50) in [6] was found to be 150 mg/kg. Also, in the data set with Mus musculus [7], the ED50 entry is “inactive”. In addition, in data set [1], the TD50 came to 51.5 mg/kg.

`Cc1cc2c(c(C#N)c1C)NC(=O)NC2c1ccccc1` (centres undefined): the figures for the Change in the data set on Mus musculus [9] and with Mus musculus [10] were 36% and 22%, respectively. Further, the TD50 in data set [1] was greater than 1000 mg/kg. In the data set on Mus musculus [11], this compound came in with an ED50 of 600 mg/kg.

For `Cc1ccccc1-n1c(C)nc2ccccc2c1=O` [METHAQUALONE], the Change with Mus musculus [12] is 40%; with Mus musculus [13], 17%; with Mus musculus [14] it was 42%; in the data set with Mus musculus [15], 18%.

As to `Cc1cc2c(c(C#N)c1C)NC=NC2C1CCCCC1` (centres undefined), the Change result in the data set with Mus musculus [16] and in the data set on Mus musculus [2] was “inactive” in each case. For the same compound, the ED50 entry with Mus musculus [7] is “inactive”. The compound also came in with a TD50 in [1] greater than 600 mg/kg. Also, in data set [17], the concentration for half-maximal inhibition (IC50) entry is reported as “Not Active”.

Turning to `Cc1cc2c(c(C#N)c1C)NC(=O)CN=C2c1ccccc1F`, the Change in the data set on Mus musculus [18] stood at 65%; with Mus musculus [19], 50%; with Mus musculus [20], 30%; with Mus musculus [21], 23%. Moreover, the TD50 in data set [1] came to 710 mg/kg. In addition, in the data set with Mus musculus [3], the 50% effect level (ED50) was put at a dose of 48.9 mg/kg. For the same compound, the IC50 in the data set on Mus musculus [22] was determined as 10 pM.
